Screens from PubChem BioAssay.
STAT3 act = STAT3 signaling activation; U3A cells, IL-6 STAT3-luciferase reporter, luminescence; 100% = signal with IL-6 EC80 alone; activation (% of control), % at 5.6 µM; 190,000 compounds, 0.91% hits;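 active = activation above the screen-wide mean of compound activation plus 3 SD, cut at about 130% in these data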;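 note: 0% = background luminescence of wells with medium and substrate only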
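Assay system – human STAT1-deficient U3A cells with stable STAT3-luciferase reporter · Also added – IL-6 (33 ng/mL) · Schedule – compound 1 h, then IL-6 6 h at 37 °C · Technique – reporter luminescence signal · Evaluation – % activation versus median of IL-6-stimulated wells · Benchmarks – IL-6-only wells as 100% reference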
Pf gamet viab = P. falciparum stage V gametocyte viability inhibition; 150,000 compounds, 0.065% hits; P. falciparum stage V gametocytes, ATP luminescence, 24 h; inhibition, % at 10.9 µM;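 active = inhibition above the mean plus 3 SD of compounds within the control limits, set per campaign, cut at about 38% in these data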;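 note: 0% = DMSO wells and 100% = medium only without gametocytes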
STAT1 activator = STAT1 signaling activation | activation (% of control), % at 5.5 µM | NIH 3T3 STAT1-luciferase reporter, IFN-gamma, luminescence; 100% = IFN-gamma alone, no compound | 200,000 compounds, 2.6% hits;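 active = activation above the screen-wide mean activation plus 3 SD, cut at about 130% in these data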;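 note: raw ratio to IFN-gamma control signal so 100% means no change and 0% no light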
NF-kB expr up = compounds increasing NF-kB expression in human neuronal cells; 190,000 compounds, 1.6% hits; fold change at 12.5 µM; NF-kB reporter expression; stronger effect = higher value; AID 1239; in the data active = fold change above about 3.3
APP 5'UTR act = APP 5'UTR luciferase reporter activation; SH-SY5Y APP 5'UTR luciferase reporter, luminescence; zero percent = DMSO vehicle wells; activation, % at 2 µM; 190,000 compounds, 1% hits;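 active = activation above a set limit, based on mean plus 3 SD of controls, cut at about 140% in these data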
STAT1 blocker = reduces IFN-gamma driven STAT1 reporter signal; inhibition, % at 5.5 µM; NIH 3T3 STAT1-luciferase reporter, luminescence; 200,000 compounds, 0.35% hits;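 active = inhibition above a set limit, the mean inhibition across all tested compounds plus 3 SD, cut at about 34% in these data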;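 note: 0% = IFN-gamma with DMSO and 100% = IFN-gamma with 300 µM nifuroxazide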
* marks the source's active call; other numbers are inactive results; . = no result given. Only some compounds are listed: those with a hit (about 3.9% of all), similar ones and a draw of the others.

SMILES	STAT3 act	Pf gamet viab	STAT1 activator	NF-kB expr up	APP 5'UTR act	STAT1 blocker
Cc1cccc(/C(N)=N/OC(=O)c2cccs2)c1	106	.	140*	6*	237*	-44
Cc1ccc(C(=O)NCC(=O)OCC(=O)c2ccc3c(c2)NC(=O)CO3)cc1C	110	.	102	1.3	0	-4
Cc1ccc2c(c1)N(CC(=O)Nc1ccccc1F)C(=O)C(C)O2 (stereo not given)	.	-14	.	.	.	.
Cc1c(C#N)c(O)n(C)c(=O)c1N=Nc1ccc(S(N)(=O)=O)cc1	111	16	141*	1.1	-1	-46
CC(C)(C)n1ncc2c(=O)n(CC(=O)c3ccc(Cl)cc3)cnc21	105	.	154*	2.8	121	-59
Cc1cc(-c2ccc(Br)cc2)n[nH]1	83	-7	137*	1.5	25	-40
COc1ccc(C(=O)C(OC(=O)c2ccccc2)c2ccccc2)cc1 (stereo not given)	125	-7	133*	1.5	42	-36
CCOc1ccc(NC(=O)Nc2ccc3c(c2)nc(C)n3C)cc1	.	21	.	.	.	.
COc1cc([C@H]2c3[nH]c4ccccc4c3C[C@H]3C(=O)N4[C@@H](c5cc(OC)c(OC)c(OC)c5)c5[nH]c6ccccc6c5C[C@H]4C(=O)N23)cc(OC)c1OC	104	.	104	1.4	-42	-5
COc1ccccc1N1CCN(C(=O)/C=C/c2ccco2)CC1	105	-20	108	1.2	5	-9
CC(C)NC(=O)CCc1nnc(Cc2cccc(C(F)(F)F)c2)o1	112	4	140*	2.5	40	-46
O=C1OC(c2ccccc2)=N/C1=C\N1CCCCC1	127	3	143*	2.4	93	-47
O=C(c1ccccc1)N1CCSc2sccc2C1=O	61	4	64	1.3	-28	37*
Cc1ccc(N/C=C/C(=O)c2ccco2)c(O)c1	.	-13	.	.	.	.
N/C(=N\OC(=O)c1ccc(Br)cc1)c1ccccc1	96	9	150*	9.7*	124	-56
c1ccc2[nH]c(N3CCOCC3)nc2c1	92	.	90	1.3	7	11
O=C(COC(=O)Cc1ccc(F)cc1)NCc1ccco1	112	49*	107	0.99	1	-6
O=C(CSc1ccc(-c2cccs2)nn1)NCCc1ccccc1	102	2	96	0.93	-4	3
CCOc1cc(C(=S)N2CCOCC2)ccc1OS(=O)(=O)c1ccccc1[N+](=O)[O-]	102	0	100	1	20	0
O=C1c2ccccc2C(=O)N1CCc1c[nH]c2ccc(O)cc12	77	5	132*	1.9	14	-37
CCOC(=O)Nc1ccc2c(C)cc(=O)oc2c1	94	.	110	2.4	37	-10
CC1=NN(c2ccccc2)C(=O)/C1=C/N(C)C	.	6	.	.	.	.
CN(C)c1ccc(/C=C2/SC(=O)N(CCN=C3NS(=O)(=O)c4ccccc43)C2=O)cc1	110	2	133*	1.4	35	-37
O=[N+]([O-])c1ccc(-c2cn3ccccc3n2)cc1	.	-15	.	.	.	.
CS(=O)(=O)c1ccc(S(=O)CC(=O)Oc2ccc(Cl)cc2)c([N+](=O)[O-])c1 (stereo not given)	135*	.	96	1.1	-35	3
SMILES	STAT3 act	Pf gamet viab	STAT1 activator	NF-kB expr up	APP 5'UTR act	STAT1 blocker
Cn1ncc([N+](=O)[O-])c1C(=O)Nc1ccc(-c2ccccc2)cc1	.	16	.	.	.	.
Cn1nc(-c2ccc(Cl)cc2)c2cc(C(=O)N3CCN(c4ccccn4)CC3)sc21	101	.	91	0.35	-11	10
CN(C)c1ccc(/C=N/N2CCN(c3ccccn3)CC2)cc1	.	14	.	.	.	.
O=C(CSC(=S)N1CCSCC1)c1ccccc1	80	1	137*	6.2*	113	-40
CCCNC(=O)C1CNc2ccccc2O1 (stereo not given)	134*	.	106	1.1	-8	-7
N#C/C(=C/c1ccc(N2CCCCCC2)o1)c1ccc(Cl)cc1	90	.	92	3.4*	6	9
C/C=C/C=C/C(=O)Nc1nccs1	102	3	112	1.7	-6	-13
COc1cccc(-c2cc(C(=O)Nc3cccc(O)c3)no2)c1	29	12	100	6.7*	106	0
S=C(N/N=C/c1ccc(Cl)cc1)N1CCOCC1	98	-7	132*	1.5	27	-36
CCN(CC)c1ccc(C=Nc2ccc(N(C)C)cc2)c(O)c1	94	-7	130*	1.2	79	-33
